Several values for one entry are separate records, joined by “and”; a condition that tells them apart may be missing. Equal values may be shown once.
Test system: HEK-293T
Assay: Multiplex assay against HEK293T
Type: toxicity, cell-based
Details: human
Outline: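 Compound was added to live cells that had been stained at seeding with Hoechst33342, BioTracker Green Microtubule Cytoskeleton Dye, MitoTracker Red and Annexin V Alexa Fluor 680, and imaging followed on a CQ1 microscope at 37°C and 5% CO2. CellPathfinder machine-learning gating divided cells into Hoechst high-intensity objects or normal cells, normal cells into healthy, pyknosed or fragmented nuclei, and pyknosed cells into mitotic or apoptotic. Tubulin, mitochondrial-mass and membrane-permeability phenotypes are per cents of healthy-nucleus cells.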

[1] = 12 h, 1 µM, compound concentration 1 uM
[2] = 12 h, 10 µM, compound concentration 10 uM
[3] = 24 h, 1 µM, compound concentration 1 uM
[4] = 24 h, 10 µM, compound concentration 10 uM
[5] = 48 h, 1 µM, compound concentration 1 uM
[6] = 48 h, 10 µM, compound concentration 10 uM

O=C1[C@H](Cc2ccc(O)cc2)N2C(=O)CCN(C(=O)NCc3ccccc3)[C@H]2CN1Cc1cccc2ccccc12
Population Apoptotic (%) [1]: 44% and 46%
Population Fragmented Nuclei (%) [1]: 6% and 7%
Population Healthy Nuclei (%) [1]: 80% and 78%
Population Hoechst High Intensity Objects (%) [1]: 6% and 8%
Population Membrane Permeable-Phenotype (%) [1]: 0%
Population Mitochondria Different-Phenotype (%) [1]: 54% and 68%
Population Mitotic Cells (%) [1]: 55% and 53%
Population Normal (%) [1]: 93% and 91%
Population Pyknosed Nuclei (%) [1]: 12% and 13%
Population Tubulin-Different-Phenotype (%) [1]: 46% and 33%
Total Cell Count [1]: 374 and 259
Population Apoptotic (%) [2]: 68% and 60%
Population Fragmented Nuclei (%) [2]: 5%
Population Healthy Nuclei (%) [2]: 74% and 82%
Population Hoechst High Intensity Objects (%) [2]: 11% and 14%
Population Membrane Permeable-Phenotype (%) [2]: 0%
Population Mitochondria Different-Phenotype (%) [2]: 90% and 93%
Population Mitotic Cells (%) [2]: 31% and 40%
Population Normal (%) [2]: 88% and 85%
Population Pyknosed Nuclei (%) [2]: 20% and 11%
Population Tubulin-Different-Phenotype (%) [2]: 76% and 67%
Total Cell Count [2]: 340 and 257
Population Apoptotic (%) [3]: 23% and 55%
Population Fragmented Nuclei (%) [3]: 7% and 8%
Population Healthy Nuclei (%) [3]: 80% and 77%
Population Hoechst High Intensity Objects (%) [3]: 7% and 8%
Population Membrane Permeable-Phenotype (%) [3]: 0%
Population Mitochondria Different-Phenotype (%) [3]: 49% and 47%
Population Mitotic Cells (%) [3]: 76% and 45%
Population Normal (%) [3]: 92% and 91%
Population Pyknosed Nuclei (%) [3]: 11% and 14%
Population Tubulin-Different-Phenotype (%) [3]: 38% and 24%
Total Cell Count [3]: 470 and 305
Population Apoptotic (%) [4]: 68% and 74%
Population Fragmented Nuclei (%) [4]: 7% and 9%
Population Healthy Nuclei (%) [4]: 75% and 77%
Population Hoechst High Intensity Objects (%) [4]: 11% and 14%
Population Membrane Permeable-Phenotype (%) [4]: 0%
Population Mitochondria Different-Phenotype (%) [4]: 94% and 95%
Population Mitotic Cells (%) [4]: 31% and 25%
Population Normal (%) [4]: 88% and 85%
Population Pyknosed Nuclei (%) [4]: 16% and 12%
Population Tubulin-Different-Phenotype (%) [4]: 65% and 70%
Total Cell Count [4]: 278 and 249
Population Apoptotic (%) [5]: 30% and 50%
Population Fragmented Nuclei (%) [5]: 14% and 11%
Population Healthy Nuclei (%) [5]: 78% and 81%
Population Hoechst High Intensity Objects (%) [5]: 4% and 3%
Population Membrane Permeable-Phenotype (%) [5]: 0%
Population Mitochondria Different-Phenotype (%) [5]: 34% and 29%
Population Mitotic Cells (%) [5]: 69% and 50%
Population Normal (%) [5]: 95% and 96%
Population Pyknosed Nuclei (%) [5]: 6% and 7%
Population Tubulin-Different-Phenotype (%) [5]: 26% and 19%
Total Cell Count [5]: 730 and 472
Population Apoptotic (%) [6]: 71% and 57%
Population Fragmented Nuclei (%) [6]: 8% and 11%
Population Healthy Nuclei (%) [6]: 79% and 73%
Population Hoechst High Intensity Objects (%) [6]: 10% and 20%
Population Membrane Permeable-Phenotype (%) [6]: 0%
Population Mitochondria Different-Phenotype (%) [6]: 94% and 88%
Population Mitotic Cells (%) [6]: 28% and 42%
Population Normal (%) [6]: 89% and 79%
Population Pyknosed Nuclei (%) [6]: 11% and 14%
Population Tubulin-Different-Phenotype (%) [6]: 63% and 72%
Total Cell Count [6]: 297 and 232

C[C@H](N)COC(=O)[C@@H](CCCCN)NC(=O)Cc1c(-c2ccc3ccccc3c2)[nH]c2c1ccc1ccccc12
Population Apoptotic (%) [1]: 22% and 51%
Population Fragmented Nuclei (%) [1]: 6% and 8%
Population Healthy Nuclei (%) [1]: 82% and 74%
Population Hoechst High Intensity Objects (%) [1]: 8%
Population Membrane Permeable-Phenotype (%) [1]: 0%
Population Mitochondria Different-Phenotype (%) [1]: 37% and 65%
Population Mitotic Cells (%) [1]: 77% and 48%
Population Normal (%) [1]: 91%
Population Pyknosed Nuclei (%) [1]: 10% and 16%
Population Tubulin-Different-Phenotype (%) [1]: 27% and 30%
Total Cell Count [1]: 458 and 291
Population Apoptotic (%) [2]: 41% and 61%
Population Fragmented Nuclei (%) [2]: 7% and 5%
Population Healthy Nuclei (%) [2]: 78%
Population Hoechst High Intensity Objects (%) [2]: 11% and 7%
Population Membrane Permeable-Phenotype (%) [2]: 0%
Population Mitochondria Different-Phenotype (%) [2]: 60% and 72%
Population Mitotic Cells (%) [2]: 58% and 38%
Population Normal (%) [2]: 88% and 93%
Population Pyknosed Nuclei (%) [2]: 14% and 16%
Population Tubulin-Different-Phenotype (%) [2]: 54% and 50%
Total Cell Count [2]: 435 and 343
Population Apoptotic (%) [3]: 25% and 54%
Population Fragmented Nuclei (%) [3]: 9% and 7%
Population Healthy Nuclei (%) [3]: 77% and 80%
Population Hoechst High Intensity Objects (%) [3]: 4% and 7%
Population Membrane Permeable-Phenotype (%) [3]: 0% and 1%
Population Mitochondria Different-Phenotype (%) [3]: 24% and 47%
Population Mitotic Cells (%) [3]: 75% and 45%
Population Normal (%) [3]: 95% and 92%
Population Pyknosed Nuclei (%) [3]: 12%
Population Tubulin-Different-Phenotype (%) [3]: 19% and 25%
Total Cell Count [3]: 638 and 352
Population Apoptotic (%) [4]: 41% and 48%
Population Fragmented Nuclei (%) [4]: 6% and 9%
Population Healthy Nuclei (%) [4]: 78% and 80%
Population Hoechst High Intensity Objects (%) [4]: 6% and 7%
Population Membrane Permeable-Phenotype (%) [4]: 0%
Population Mitochondria Different-Phenotype (%) [4]: 57% and 54%
Population Mitotic Cells (%) [4]: 58% and 51%
Population Normal (%) [4]: 93% and 92%
Population Pyknosed Nuclei (%) [4]: 14% and 10%
Population Tubulin-Different-Phenotype (%) [4]: 45% and 42%
Total Cell Count [4]: 539 and 439
Population Apoptotic (%) [5]: 15% and 37%
Population Fragmented Nuclei (%) [5]: 13% and 11%
Population Healthy Nuclei (%) [5]: 78% and 79%
Population Hoechst High Intensity Objects (%) [5]: 4%
Population Membrane Permeable-Phenotype (%) [5]: 2% and 0%
Population Mitochondria Different-Phenotype (%) [5]: 16% and 29%
Population Mitotic Cells (%) [5]: 84% and 62%
Population Normal (%) [5]: 95%
Population Pyknosed Nuclei (%) [5]: 7% and 9%
Population Tubulin-Different-Phenotype (%) [5]: 13% and 17%
Total Cell Count [5]: 963 and 540
Population Apoptotic (%) [6]: 27% and 32%
Population Fragmented Nuclei (%) [6]: 13% and 14%
Population Healthy Nuclei (%) [6]: 78% and 79%
Population Hoechst High Intensity Objects (%) [6]: 6% and 4%
Population Membrane Permeable-Phenotype (%) [6]: 0%
Population Mitochondria Different-Phenotype (%) [6]: 44% and 43%
Population Mitotic Cells (%) [6]: 72% and 67%
Population Normal (%) [6]: 93% and 95%
Population Pyknosed Nuclei (%) [6]: 7% and 6%
Population Tubulin-Different-Phenotype (%) [6]: 33% and 35%
Total Cell Count [6]: 781 and 681

Reference: ChEMBL document CHEMBL5724801, “EUbOPEN Chemogenomics Library - Multiplex” (2024)
